Measurements published in the EternaBench riboswitch data.

System: MS2 coat protein
Assay: apparent Kd, MS2 coat protein; higher = weaker binding; RNA-MaP array; FMN 200 µM where present
Method in brief: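 Stalled E. coli RNA polymerase transcribed each design on Illumina sequencing-chip clusters. The clusters were titrated with SNAP-549-labelled MS2 coat protein, starting at 0.7 or 1.5 nM and doubling up to 3 µM, first without ligand and then with constant ligand, in 100 mM Tris-HCl pH 7.5, 80 mM KCl, 4 mM MgCl2, BSA, DTT, yeast tRNA and Tween-20. Green signal was normalised to red-channel RNA signal and to the control-cluster median Fmax. The apparent Kd is the median of filtered binding-curve fits made for each cluster.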

[1] = designed as: ON switch for flavin mononucleotide, no ligand
[2] = ligand present: flavin mononucleotide, designed as: ON switch for flavin mononucleotide
[3] = designed as: OFF switch for flavin mononucleotide, no ligand
[4] = ligand present: flavin mononucleotide, designed as: OFF switch for flavin mononucleotide

GUGGUGAAUUAAGGAUAUCGAGUCUAGAUGUUAAACAUGAGGAUCACCCAUGUGGGUUGCGGUGUCGAGAAGGUAAUUUACGGG
apparent Kd [1]: 0.0643 µM | apparent Kd [2]: 0.0339 µM

AAUAAACAUGAGGAUCACCCAUGUAAAUGGGCGAUAGGAUAUGCGAAAAUAAAGAAAGAAGCAGAAGGAUCGAAGA
apparent Kd [1]: 0.846 µM | apparent Kd [2]: 0.509 µM

AGUACUCAAAGAGUACCCAUACGGACAUGAGGAUCACCCAUGUAGGAUAUGCUACUCAAAGAGUAGUAGAAGGACAUAUACCUC
apparent Kd [3]: 0.00891 µM | apparent Kd [4]: 0.0157 µM

AUGGAUAUCACAGGAUAUGCUAUGGAUACCAUAGCAGAAGGGUGAUCCAUCCUAUGUAAAUACAUGAGGAUCACCCAUGUGUCC
apparent Kd [1]: 0.05 µM | apparent Kd [2]: 0.0357 µM

ACUCUGCGAGGAUAUACAUGAGGAUCACCCAUGUGCGAGUUACUUGUGAGGUCGGUUGGUAGAAGGCGCGGAGA
apparent Kd [3]: 0.0994 µM | apparent Kd [4]: 0.134 µM

AUCAGGUCGUCAGGAUAUACGUCACUGCGUCAGCAGUGUGGUAAGAUCACAUGAGGAUCACCCAUGUAGAAGGGACGAGCUGAU
apparent Kd [3]: 0.0132 µM | apparent Kd [4]: 0.311 µM

UUGAGGUAAGGAUAUAUUAGGAGCGAAGUUACUUGUUUUUUAUAGAAGGUACAUGAGGAUCACCCAUGUGAAUA
apparent Kd [3]: 0.0277 µM | apparent Kd [4]: 0.0234 µM

UACGGACAUGAGGAUCACCCAUGUGAGGAUAUCGAUAACGAUAGCAUAAUAUAAUCGGCGAGAAGGCACAGCGU
apparent Kd [3]: 0.0327 µM | apparent Kd [4]: 0.0409 µM

UCAUCAGCGGGCGGAUCGGUUGGACAUGAGGAUCACCCAUGUAGAAGGACCGGUGGAUUCCGGCGGUAGGAUAUACAUUUGGUG
apparent Kd [3]: 0.0129 µM | apparent Kd [4]: 0.0274 µM

UGUCGGAGCACAGGAUAUUACAUGAGGAUCACCCAUGUAUGAACCAAUAGCUGGAAACAGCAAUGUAAGAAGGCUGCUCCGACA
apparent Kd [3]: 0.0056 µM | apparent Kd [4]: 0.00571 µM

GGCAUACAUGAGGAUCACCCAUGUUCAACCUAGAUAGGAUAUGGGCCUCUUGUAUUAGGCCCAGAAGGAUCUGUAA
apparent Kd [1]: 0.103 µM | apparent Kd [2]: 0.0296 µM

UAUUUGUGAGGAUAUGAGUCGUAGAACAAUAGUACUACGUCUCAGAAGGCACAUGAGGAUCACCCAUGUACCUC
apparent Kd [3]: 0.0179 µM | apparent Kd [4]: 0.122 µM

UCGCUGCGAGGAUAUACGUUUGCGCGUUUUCGUUUGCGCGUACAUGAGGAUCACCCAUGUAGAAGGCGCGCUGC
apparent Kd [3]: 0.0154 µM | apparent Kd [4]: 0.0155 µM

GUUCUCGGAGGAUAUACACAGUGAGAACCCGCGCAAGCGGGACAUGAGGAUCACCCAUGUAGAAGGUCGAGCAA
apparent Kd [3]: 0.0702 µM | apparent Kd [4]: 0.17 µM

GUAAAGUGAGGAUAUGGUAAAUUAAUUAUUAAUUAAUUAAUCCAGAAGGCACAUGAGGAUCACCCAUGUAAUUG
apparent Kd [4]: 0.0391 µM

UUACUAUUGCAGAAGGCGCAAUAAUAUAUAAAGUGAGGAUAUGCAACAUGAGGAUCACCCAUGUUUCACCCAUAUGAGGAUCAC
apparent Kd [3]: 0.00693 µM | apparent Kd [4]: 0.00732 µM

UUAUUUUGUCAAGGAUAUGUAGUAUUGAUCUGAAAACAUGAGGAUCACCCAUGUAUAUGGUGGGAACAGAAGGUGAAUGUUGAA
apparent Kd [3]: 0.658 µM | apparent Kd [4]: 0.845 µM

GUUUUGGGAGGAUAUAUGUGGAUUAUUUUUGUAUGUUGUUUACAUGAGGAUCACCCAUGUAGAAGGUCUAGAGC
apparent Kd [3]: 0.102 µM | apparent Kd [4]: 0.211 µM

GCGAUUUAGUAGAAGGUACGAUAUAUAUCAUUGUAAGGAUAUACUUACAUGAGGAUCACCCAUGUUAAGGGUUAUAAUAAUCGC
apparent Kd [1]: 0.195 µM | apparent Kd [2]: 0.134 µM

ACAUGAGGAUCACCCAUGUUCACAUAGGAUAUUGAUUAUAUUGGUUUUAGAAUAGUAAUUAACCUCAAGAAGGAUGCCAGUUCU
apparent Kd [1]: 0.0134 µM | apparent Kd [2]: 0.01 µM
